In ChEMBL document CHEMBL3351518, “Synthesis and antibacterial activity of catecholate-ciprofloxacin conjugates” (Bioorg Med Chem, 2014):
Converted amounts (≈) assume the structure as drawn.

How the values were obtained:
[1] = tested on: Pseudomonas aeruginosa; experiment: Antimicrobial activity against ciprofloxacin-sensitive Pseudomonas aeruginosa DSM 1117 grown under succinate minimum medium in presence of 1 uM FeCl3 by broth microdilution method; format: functional
Summary of the method: (§1)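 Overnight cultures at 35 °C in Tryptic Soy Broth were streaked on Tryptic Soy Agar, and inocula were prepared per CLSI. Broth microdilution used two-fold serial dilutions of 0.0625–128 µg/mL from DMSO stocks made with gentle heating (40 °C) and 10 min sonication. Ciprofloxacin served as control in each series. MIC was the highest dilution with clear wells. Media: cation-adjusted Mueller–Hinton, pH 7.3; succinate minimum medium, pH 7.0, without or with 1 µM FeCl3 added.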

[2] = tested on: Pseudomonas aeruginosa; experiment: Antimicrobial activity against ciprofloxacin-resistant Pseudomonas aeruginosa AM 85 grown under succinate minimum medium in presence of 1 uM FeCl3 by broth microdilution method; format: functional
Summary of the method: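 Clinical efflux-mediated ciprofloxacin-resistant isolate AM 85, grown overnight at 35 °C in Tryptic Soy Broth and isolated on Tryptic Soy Agar. CLSI broth microdilution in succinate minimum medium, pH 7.0, supplemented with FeCl3 for iron-enriched conditions. Compounds were dissolved in DMSO (40 °C, 10 min sonication) and serially diluted two-fold, 0.0625–128. MIC is the highest dilution with clear wells.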

[3] = tested on: Pseudomonas aeruginosa; experiment: Antimicrobial activity against ciprofloxacin-resistant Pseudomonas aeruginosa AM 85 grown under Mueller-Hinton medium by broth microdilution method; format: functional
Summary of the method: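 AM 85 is a clinical isolate with efflux-mediated ciprofloxacin resistance. Grown overnight at 35 °C in Tryptic Soy Broth, then streaked on Tryptic Soy Agar. CLSI broth microdilution in cation-adjusted Mueller–Hinton broth, pH 7.3. DMSO stock (40 °C warming, 10 min sonication) diluted two-fold, 0.0625–128. MIC is the highest dilution with clear wells.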

[4] = tested on: Pseudomonas aeruginosa; experiment: Antimicrobial activity against ciprofloxacin-sensitive Pseudomonas aeruginosa DSM 1117 grown under Mueller-Hinton medium by broth microdilution method; format: functional; summary of the method: as §1
[5] = tested on: Pseudomonas aeruginosa; experiment: Antimicrobial activity against ciprofloxacin-resistant Pseudomonas aeruginosa AM 85 grown under succinate minimum medium by broth microdilution method; format: functional
Summary of the method: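 AM 85 is a clinical isolate with efflux-mediated ciprofloxacin resistance. Overnight growth at 35 °C in Tryptic Soy Broth, then Tryptic Soy Agar plates. CLSI broth microdilution in iron-deprived succinate minimum medium, pH 7.0, with no iron added. Two-fold dilutions (0.0625–128) from a DMSO stock made with 40 °C warming and 10 min sonication. MIC read as the highest dilution with clear wells.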

[6] = Toxicity in human RBC assessed as induction of hemolysis at 384 ug/ml after 1 hr relative to saponin; format: cell-based, Erythrocyte; settings: red blood cells (RBC), read-out: Activity
Summary of the method: (§2)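 Human red blood cells were washed three times in TRIS buffer (10 mmol/l TRIS, 150 mmol/l NaCl, pH 7.4) and suspended at 0.5% (v/v). 15 µL of test or control solution was added to 235 µL suspension, in triplicate, with 1% saponin as 100% hemolysis and DMSO/TRIS as negative controls. Incubation was 1 h at 37 °C. After centrifugation, supernatant OD was read at 405 nm.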

[7] = tested on: Pseudomonas aeruginosa; experiment: Antimicrobial activity against ciprofloxacin-sensitive Pseudomonas aeruginosa DSM 1117 grown under succinate minimum medium by broth microdilution method; format: functional; summary of the method: as §1
[8] = Toxicity in human RBC assessed as induction of hemolysis after 1 hr relative to saponin; format: cell-based, Erythrocyte; settings: red blood cells (RBC), read-out: Activity; summary of the method: as §2
[9] = Toxicity in human RBC assessed as induction of hemolysis up to 384 ug/ml after 1 hr relative to saponin; format: cell-based, Erythrocyte; settings: red blood cells (RBC), read-out: Activity; summary of the method: as §2
[10] = Induction of iron complexation in mixed H2O/DMSO solvent mixture (0.2 mole fraction of DMSO) at 1:3 mixture of […] at 25 degC at 3.0 <pH <4.1 by UV-visible spectrophotometry; format: physicochemical
Summary of the method: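 UV–visible spectra of 1:3 iron(III):ligand solutions were recorded across pH in H2O/DMSO at 0.2 DMSO mole fraction, 25 °C. pH was adjusted by automatic titrator addition of 0.1 M KOH prepared in the same solvent. The glass electrode was calibrated by titrating 0.1 M HCl with KOH in H2O/DMSO.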

Compound | MIC [1] | MIC [2] | MIC [3] | MIC [4] | MIC [5] | hemolysis at 1 h, 384 ug/ml [6] | MIC [7] | hemolysis at 1 h [8] | hemolysis at 1 h [9] | Activity [10]
O=C(NCCCC(CCCNC(=O)c1cccc(O)c1O)(CCCNC(=O)c1cccc(O)c1O)C(=O)N1CCN(c2cc3c(cc2F)c(=O)c(C(=O)O)cn3C2CC2)CC1)c1cccc(O)c1O | > 128 µg/mL | > 128 µg/mL | > 128 µg/mL | > 128 µg/mL | > 128 µg/mL | 40% | > 128 µg/mL |  |  | 
O=C(CN1CCN(c2cc3c(cc2F)c(=O)c(C(=O)O)cn3C2CC2)CC1)OCC(CCCNC(=O)c1cccc(O)c1O)(CCCNC(=O)c1cccc(O)c1O)CCCNC(=O)c1cccc(O)c1O | 4 µg/mL | > 128 µg/mL | > 128 µg/mL | 8 µg/mL (≈ 8.02 µM) | > 128 µg/mL |  | 8 µg/mL (≈ 8.02 µM) | < 10% |  | 
O=C(CCN1CCN(c2cc3c(cc2F)c(=O)c(C(=O)O)cn3C2CC2)CC1)OCC(CCCNC(=O)c1cccc(O)c1O)(CCCNC(=O)c1cccc(O)c1O)CCCNC(=O)c1cccc(O)c1O | 64 µg/mL | > 128 µg/mL | > 128 µg/mL | > 128 µg/mL | > 128 µg/mL |  | > 128 µg/mL | < 10% |  | 
O=C(O)c1cn(C2CC2)c2cc(N3CCNCC3)c(F)cc2c1=O [CIPROFLOXACIN] |  | 32 µg/mL | 16 µg/mL (≈ 48.3 µM) |  | 16 µg/mL (≈ 48.3 µM) |  |  | < 10% |  | 
O=C(O)c1cn(C2CC2)c2cc(N3CCN(C(=O)c4cccc(O)c4O)CC3)c(F)cc2c1=O | 16 µg/mL | 32 µg/mL | > 128 µg/mL | > 128 µg/mL | 64 µg/mL (≈ 137 µM) |  | 32 µg/mL (≈ 68.5 µM) |  | < 10% | Active
O=C(O)CN1CCN(c2cc3c(cc2F)c(=O)c(C(=O)O)cn3C2CC2)CC1 | 0.125 µg/mL | 16 µg/mL | 16 µg/mL (≈ 41.1 µM) | 0.25 µg/mL (≈ 0.642 µM) | 16 µg/mL (≈ 41.1 µM) | 40% | 0.125 µg/mL (≈ 0.321 µM) |  |  | 
O=C(CCCN1CCN(c2cc3c(cc2F)c(=O)c(C(=O)O)cn3C2CC2)CC1)OCC(CCCNC(=O)c1cccc(O)c1O)(CCCNC(=O)c1cccc(O)c1O)CCCNC(=O)c1cccc(O)c1O | 32 µg/mL | > 128 µg/mL | > 128 µg/mL | 64 µg/mL (≈ 62.4 µM) | > 128 µg/mL |  | 64 µg/mL (≈ 62.4 µM) | < 10% |  | 
COC(=O)CN1CCN(c2cc3c(cc2F)c(=O)c(C(=O)O)cn3C2CC2)CC1 | 16 µg/mL | > 128 µg/mL | > 128 µg/mL | 8 µg/mL (≈ 19.8 µM) | > 128 µg/mL |  | 16 µg/mL (≈ 39.7 µM) |  | < 10% | 
